Results taken from ChEMBL document CHEMBL5236607, “Membrane-Active Cyclic Amphiphilic Peptides: Broad-Spectrum Antibacterial Activity Alone and in Combination with Antibiotics” (J Med Chem, 2022).
The source made the active and inactive calls. The calls are words filed in the database; no cut-off is given here. Bridge positions count the residues as written; N and C are the ends. Square brackets hold non-standard residues; d marks the D form. Peptide text beside a SMILES is read from it. * marks the point of attachment. X1 = CC[C@H](C)CCCCC(=O)*; Dab = NCC[C@H](N)C(=O)O

What was measured:
[1] = Therapeutic index, ratio of HC50 for human RBC to MIC for methicillin resistant Staphylococcus aureus ATCC BAA-1556
Method in brief: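 Human RBCs washed in PBS pH 7.4 and mixed 1:1 with two-fold peptide dilutions (4% v/v suspension), 2 h at 37 °C. Hemoglobin in supernatant read at 567 nm against PBS (0%) and 1% Triton X-100 (100%). HC50 is the concentration giving 50% hemolysis. Index is HC50 divided by MIC against MRSA.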

Staphylococcus aureus [2] = assay: Antibacterial activity against methicillin resistant Staphylococcus aureus ATCC BAA-1556 after 24 hrs by microbroth dilution method; type: functional
Klebsiella pneumoniae = assay: Antibacterial activity against imipenem resistant Klebsiella pneumoniae ATCC BAA-1705 after 24 hrs by microbroth dilution method; type: functional
Pseudomonas aeruginosa = assay: Antibacterial activity against Pseudomonas aeruginosa ATCC […] after 24 hrs by microbroth dilution method; type: functional
Escherichia coli [3] = assay: Antibacterial activity against Escherichia coli ATCC 25922 after 24 hrs by microbroth dilution method; type: functional
Staphylococcus aureus [4] = assay: Induction of resistance development in Staphylococcus aureus ATCC 29213 assessed as increase in MIC by microtiter plate reader assay; type: functional, organism-based
Method in brief: (§1)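 Serial passage resistance assay with 2-fold microdilution MICs in 96-well plates. Each passage takes the well with the highest concentration still permitting growth, adjusts it to 0.5 McFarland, and dilutes it to a final 5 × 10^5 CFU/mL for the next passage. Eighteen passages; MIC recorded at each. Triplicate.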

Staphylococcus aureus [5] = assay: Induction of resistance development in methicillin resistant Staphylococcus aureus ATCC BAA-1556 assessed as increase in MIC by microtiter plate reader assay; type: functional, organism-based; method in brief: as §1
Escherichia coli [6] = assay: Induction of resistance development in Escherichia coli ATCC BAA-2452 assessed as increase in MIC by microtiter plate reader assay; type: functional, organism-based; method in brief: as §1
Escherichia coli [7] = assay: Induction of resistance development in Escherichia coli ATCC 25922 assessed as increase in MIC by microtiter plate reader assay; type: functional, organism-based

With N=C(N)NCCC[C@@H]1NC(=O)[C@H](CCCNC(=N)N)NC(=O)[C@H](Cc2c[nH]c3ccccc23)NC(=O)[C@H](Cc2c[nH]c3ccccc23)NC(=O)[C@H](Cc2c[nH]c3ccccc23)NC(=O)[C@H](Cc2c[nH]c3ccccc23)NC(=O)[C@H](Cc2c[nH]c3ccccc23)NC(=O)[C@H](CCCNC(=N)N)NC1=O (cyclo(RRRWWWWW)) the TI [1] was 0.63.

Work on N=C(N)NCCC[C@@H]1NC(=O)[C@H](CCCNC(=N)N)NC(=O)[C@H](CCCNC(=N)N)NC(=O)[C@H](CCCNC(=N)N)NC(=O)[C@H](Cc2c[nH]c3ccccc23)NC(=O)[C@H](Cc2c[nH]c3ccccc23)NC(=O)[C@H](Cc2c[nH]c3ccccc23)NC(=O)[C@H](Cc2c[nH]c3ccccc23)NC(=O)[C@H](Cc2c[nH]c3ccccc23)NC(=O)[C@H](CCCNC(=N)N)NC(=O)[C@H](CCCNC(=N)N)NC(=O)[C@H](CCCNC(=N)N)NC1=O (cyclo(RRRRRRRWWWWW)) yielded a TI [1] of 21.9.

In the case of N=C(N)NCCC[C@@H]1NC(=O)[C@H](CCCNC(=N)N)NC(=O)[C@H](Cc2c[nH]c3ccccc23)NC(=O)[C@H](Cc2c[nH]c3ccccc23)NC(=O)[C@H](Cc2c[nH]c3ccccc23)NC(=O)[C@H](Cc2c[nH]c3ccccc23)NC1=O (cyclo(RRWWWW)), the TI [1] is reported as 1.33.

With N=C(N)NCCC[C@@H]1NC(=O)[C@H](CCCNC(=N)N)NC(=O)[C@H](CCCNC(=N)N)NC(=O)[C@H](Cc2c[nH]c3ccccc23)NC(=O)[C@H](Cc2c[nH]c3ccccc23)NC(=O)[C@H](Cc2c[nH]c3ccccc23)NC(=O)[C@H](Cc2c[nH]c3ccccc23)NC(=O)[C@H](Cc2c[nH]c3ccccc23)NC(=O)[C@H](Cc2c[nH]c3ccccc23)NC(=O)[C@H](CCCNC(=N)N)NC1=O the TI [1] was 0.59.

In the case of N=C(N)NCCC[C@@H]1NC(=O)[C@H](CCCNC(=N)N)NC(=O)[C@H](CCCNC(=N)N)NC(=O)[C@H](Cc2c[nH]c3ccccc23)NC(=O)[C@H](Cc2c[nH]c3ccccc23)NC(=O)[C@H](Cc2c[nH]c3ccccc23)NC(=O)[C@H](Cc2c[nH]c3ccccc23)NC(=O)[C@H](Cc2c[nH]c3ccccc23)NC(=O)[C@H](Cc2c[nH]c3ccccc23)NC(=O)[C@H](CCCNC(=N)N)NC(=O)[C@H](CCCNC(=N)N)NC1=O (cyclo(RRRRRWWWWWW)), the MIC (Staphylococcus aureus [2]) is reported as > 256 µg/mL, the MIC (Klebsiella pneumoniae) is reported as > 256 µg/mL and the MIC (Pseudomonas aeruginosa) is reported as > 256 µg/mL. The MIC (Escherichia coli [3]) was > 256 µg/mL and the TI [1] was > 0.54.

For N=C(N)NCCC[C@@H]1NC(=O)[C@H](CCCNC(=N)N)NC(=O)[C@H](CCCNC(=N)N)NC(=O)[C@H](Cc2c[nH]c3ccccc23)NC(=O)[C@H](Cc2c[nH]c3ccccc23)NC(=O)[C@H](Cc2c[nH]c3ccccc23)NC(=O)[C@H](Cc2c[nH]c3ccccc23)NC(=O)[C@H](Cc2c[nH]c3ccccc23)NC(=O)[C@H](Cc2c[nH]c3ccccc23)NC(=O)[C@H](Cc2c[nH]c3ccccc23)NC(=O)[C@H](CCCNC(=N)N)NC1=O (cyclo(RRRRWWWWWWW)), the MIC (Pseudomonas aeruginosa) was > 256 µg/mL and the TI [1] was 0.23.

Work on N=C(N)NCCC[C@@H]1NC(=O)[C@H](CCCNC(=N)N)NC(=O)[C@H](CCCNC(=N)N)NC(=O)[C@H](Cc2c[nH]c3ccccc23)NC(=O)[C@H](Cc2c[nH]c3ccccc23)NC(=O)[C@H](Cc2c[nH]c3ccccc23)NC(=O)[C@H](Cc2c[nH]c3ccccc23)NC(=O)[C@H](CCCNC(=N)N)NC1=O (cyclo(RRRRWWWW)) yielded a TI [1] of 43.8.

In the case of N=C(N)NCCC[C@@H]1NC(=O)[C@H](CCCNC(=N)N)NC(=O)[C@H](CCCNC(=N)N)NC(=O)[C@H](Cc2c[nH]c3ccccc23)NC(=O)[C@H](Cc2c[nH]c3ccccc23)NC(=O)[C@H](Cc2c[nH]c3ccccc23)NC(=O)[C@H](Cc2c[nH]c3ccccc23)NC(=O)[C@H](Cc2c[nH]c3ccccc23)NC(=O)[C@H](Cc2c[nH]c3ccccc23)NC(=O)[C@H](Cc2c[nH]c3ccccc23)NC(=O)[C@H](CCCNC(=N)N)NC(=O)[C@H](CCCNC(=N)N)NC1=O (cyclo(RRRRRWWWWWWW)), the MIC (Staphylococcus aureus [2]) is reported as > 256 µg/mL, the MIC (Klebsiella pneumoniae) is reported as > 256 µg/mL and the MIC (Pseudomonas aeruginosa) is reported as > 256 µg/mL. The MIC (Escherichia coli [3]) was > 256 µg/mL and the TI [1] was > 0.45.

N=C(N)NCCC[C@@H]1NC(=O)[C@H](CCCNC(=N)N)NC(=O)[C@H](CCCNC(=N)N)NC(=O)[C@H](CCCNC(=N)N)NC(=O)[C@H](Cc2c[nH]c3ccccc23)NC(=O)[C@H](Cc2c[nH]c3ccccc23)NC(=O)[C@H](Cc2c[nH]c3ccccc23)NC(=O)[C@H](Cc2c[nH]c3ccccc23)NC(=O)[C@H](CCCNC(=N)N)NC(=O)[C@H](CCCNC(=N)N)NC(=O)[C@H](CCCNC(=N)N)NC1=O (cyclo(RRRRRRRWWWW)) gave a TI [1] of 11.9.

In the case of N=C(N)NCCC[C@@H]1NC(=O)[C@H](CCCNC(=N)N)NC(=O)[C@H](CCCNC(=N)N)NC(=O)[C@H](CCCNC(=N)N)NC(=O)[C@H](Cc2c[nH]c3ccccc23)NC(=O)[C@H](Cc2c[nH]c3ccccc23)NC(=O)[C@H](Cc2c[nH]c3ccccc23)NC(=O)[C@H](Cc2c[nH]c3ccccc23)NC(=O)[C@H](Cc2c[nH]c3ccccc23)NC(=O)[C@H](Cc2c[nH]c3ccccc23)NC(=O)[C@H](CCCNC(=N)N)NC(=O)[C@H](CCCNC(=N)N)NC(=O)[C@H](CCCNC(=N)N)NC1=O (cyclo(RRRRRRRWWWWWW)), the TI [1] is reported as 5.31.

In the case of N=C(N)NCCC[C@@H]1NC(=O)[C@H](CCCNC(=N)N)NC(=O)[C@H](CCCNC(=N)N)NC(=O)[C@H](CCCNC(=N)N)NC(=O)[C@H](Cc2c[nH]c3ccccc23)NC(=O)[C@H](Cc2c[nH]c3ccccc23)NC(=O)[C@H](Cc2c[nH]c3ccccc23)NC(=O)[C@H](Cc2c[nH]c3ccccc23)NC(=O)[C@H](Cc2c[nH]c3ccccc23)NC(=O)[C@H](Cc2c[nH]c3ccccc23)NC(=O)[C@H](CCCNC(=N)N)NC(=O)[C@H](CCCNC(=N)N)NC1=O (cyclo(RRRRRRWWWWWW)), the TI [1] is reported as 10.6.

Molecule N=C(N)NCCC[C@@H]1NC(=O)[C@H](CCCNC(=N)N)NC(=O)[C@H](Cc2c[nH]c3ccccc23)NC(=O)[C@H](Cc2c[nH]c3ccccc23)NC(=O)[C@H](Cc2c[nH]c3ccccc23)NC(=O)[C@H](Cc2c[nH]c3ccccc23)NC(=O)[C@H](Cc2c[nH]c3ccccc23)NC(=O)[C@H](Cc2c[nH]c3ccccc23)NC(=O)[C@H](CCCNC(=N)N)NC1=O has a TI [1] of 1.02.

With N=C(N)NCCC[C@@H]1NC(=O)[C@H](CCCNC(=N)N)NC(=O)[C@H](Cc2c[nH]c3ccccc23)NC(=O)[C@H](Cc2c[nH]c3ccccc23)NC(=O)[C@H](Cc2c[nH]c3ccccc23)NC(=O)[C@H](CCCNC(=N)N)NC1=O (cyclo(WWWRRR)) the TI [1] was 9.69.

N=C(N)NCCC[C@@H]1NC(=O)[C@H](CCCNC(=N)N)NC(=O)[C@H](CCCNC(=N)N)NC(=O)[C@H](CCCNC(=N)N)NC(=O)[C@H](Cc2c[nH]c3ccccc23)NC(=O)[C@H](Cc2c[nH]c3ccccc23)NC(=O)[C@H](Cc2c[nH]c3ccccc23)NC(=O)[C@H](Cc2c[nH]c3ccccc23)NC(=O)[C@H](Cc2c[nH]c3ccccc23)NC(=O)[C@H](Cc2c[nH]c3ccccc23)NC(=O)[C@H](Cc2c[nH]c3ccccc23)NC(=O)[C@H](CCCNC(=N)N)NC(=O)[C@H](CCCNC(=N)N)NC(=O)[C@H](CCCNC(=N)N)NC1=O (cyclo(RRRRRRRWWWWWWW)) showed a TI [1] of 8.75.

N=C(N)NCCC[C@@H]1NC(=O)[C@H](CCCNC(=N)N)NC(=O)[C@H](Cc2c[nH]c3ccccc23)NC(=O)[C@H](Cc2c[nH]c3ccccc23)NC(=O)[C@H](Cc2c[nH]c3ccccc23)NC(=O)[C@H](Cc2c[nH]c3ccccc23)NC(=O)[C@H](CCCNC(=N)N)NC1=O (cyclo(RRRWWWW)) showed a TI [1] of 13.1.

For N=C(N)NCCC[C@@H]1NC(=O)[C@H](CCCNC(=N)N)NC(=O)[C@H](CCCNC(=N)N)NC(=O)[C@H](Cc2c[nH]c3ccccc23)NC(=O)[C@H](Cc2c[nH]c3ccccc23)NC(=O)[C@H](Cc2c[nH]c3ccccc23)NC(=O)[C@H](Cc2c[nH]c3ccccc23)NC(=O)[C@H](Cc2c[nH]c3ccccc23)NC(=O)[C@H](CCCNC(=N)N)NC(=O)[C@H](CCCNC(=N)N)NC1=O, the TI [1] was 57.5.

In the case of N=C(N)NCCC[C@@H]1NC(=O)[C@H](CCCNC(=N)N)NC(=O)[C@H](Cc2c[nH]c3ccccc23)NC(=O)[C@H](Cc2c[nH]c3ccccc23)NC(=O)[C@H](Cc2c[nH]c3ccccc23)NC1=O (cyclo(RRWWW)), the TI [1] is reported as 3.75.

With O=C(O)c1cn(C2CC2)c2cc(N3CCNCC3)c(F)cc2c1=O the Activity (Staphylococcus aureus [4]) was “Active”, the Activity (Staphylococcus aureus [5]) was “Active” and the Activity (Escherichia coli [6]) was “Active”.

In the case of CC[C@H](C)CCCCC(=O)N[C@@H](CCN)C(=O)N[C@H](C(=O)N[C@@H](CCN)C(=O)N[C@H]1CCNC(=O)[C@H]([C@@H](C)O)NC(=O)[C@H](CCN)NC(=O)[C@H](CCN)NC(=O)[C@H](CC(C)C)NC(=O)[C@@H](Cc2ccccc2)NC(=O)[C@H](CCN)NC1=O)[C@@H](C)O (X1-[Dab]T[Dab][Dab][Dab][dF]L[Dab][Dab]T; lactam 4-C), the Activity (Staphylococcus aureus [4]) is reported as “Active”, the Activity (Staphylococcus aureus [5]) is reported as “Active” and the Activity (Escherichia coli [7]) is reported as “Active”. The Activity (Escherichia coli [6]) was “Active”.
